The values that follow come from ChEMBL document CHEMBL1240476, “Synthesis and antiproliferative activity of indolizinophthalazine-5,12-dione derivatives, DNA topoisomerase IB inhibitors” (Eur J Med Chem, 2010).

Some results are limits rather than exact numbers.

The nature of experiment [1]: Cytotoxicity against human MCF7/ADR cells after 48 hrs by MTT assay. It counts as functional, cell-based. Particulars: NCI/ADR-RES.
The test system of a further experiment is MCF7. The experiment in a line: Cytotoxicity against human MCF7 cells after 48 hrs by MTT assay. It counts as functional, cell-based. The note with it: MCF7, 48 h. (In general: Formazan colour is commonly taken as a measure of viable cells.)
Another experiment has as its system NCI-H460. The experiment in a line: Cytotoxicity against human NCI-H460 cells after 48 hrs by MTT assay. Format: functional, cell-based. The note with it: NCI-H460, 48 h.
The nature of experiment [2]: Cytotoxicity against human GLC82 cells after 48 hrs by MTT assay. It counts as functional, cell-based. Particulars: GLC82, 48 h.
Experiment [3] is described as follows: Inhibition of topoisomerase 1B-mediated relaxation of supercoiled pBR322 DNA at 125 uM after 30 mins by agarose gel electrophoresis. The procedure, abridged: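 TOP1-mediated relaxation of supercoiled DNA: enzyme and DNA incubated with serially diluted compound, 1 to 125 across four lanes. Controls were DNA without enzyme or drug, and DNA plus enzyme without drug. Read-out was the supercoiled versus relaxed DNA bands, scored as percent inhibition of TOP1 catalytic activity.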

Experiment [4] can be described thus: Inhibition of topoisomerase 1B-mediated relaxation of supercoiled pBR322 DNA at 1 uM after 30 mins by agarose gel electrophoresis. The procedure, abridged: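 TOP1 relaxation of supercoiled DNA was run with enzyme, DNA and serially diluted drug (1 to 125). Controls were DNA without enzyme or drug, and DNA plus enzyme without drug. Supercoiled and relaxed DNA bands were resolved by gel and compared.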

A word on the IC50: it is the concentration at which inhibition is half-maximal. A higher IC50 goes with weaker potency in that assay. With `Cc1c2c(n3ccccc13)C(=O)c1cnncc1C2=O`, the IC50 in experiment [1] came to 14.1 µM; in the experiment with MCF7, 1.67 µM; with NCI-H460, 1.21 µM; in experiment [2], 1.92 µM.

With `CCOC(=O)c1c2c(n3cccc(O)c13)C(=O)c1cnncc1C2=O`, the IC50 was > 25 µM in experiment [1], 20.8 µM with MCF7, 23.5 µM in the experiment with NCI-H460 and 11.6 µM in experiment [2].

For orientation: inhibition means the drop in the measured response relative to a control, in per cent. Higher therefore signals strong suppression. Compound `CC[C@@]1(O)C(=O)OCc2c1cc1n(c2=O)Cc2cc3ccccc3nc2-1` [CAMPTOTHECIN] came in with an inhibition in experiment [3] of 73%. In addition, the IC50 (in the experiment with NCI-H460; in experiment [2]) was > 25 µM each time.

For the compound `CCOC(=O)c1c2c(n3cc(C)ccc13)C(=O)c1cnncc1C2=O`, the IC50 in experiment [1] was 18.7 µM; with MCF7, 12.2 µM; in the experiment on NCI-H460, 11.1 µM; in experiment [2] it was 9.87 µM.

Take `N#Cc1c2c(n3ccccc13)C(=O)c1cnncc1C2=O`: the figures for the inhibition in experiment [3] and in experiment [4] were 100% and 23%, respectively. The IC50 in experiment [1] stood at 0.81 µM; in the experiment on MCF7, 1.09 µM; in the experiment with NCI-H460, 9.32 µM; in experiment [2], 1.13 µM.

For `O=C1c2cnncc2C(=O)c2c1cc1ccccn21`, the IC50 is 11.7 µM in experiment [1], 14.7 µM with MCF7, 11.4 µM in the experiment on NCI-H460 and 10.8 µM in experiment [2].

For `CCOC(=O)c1c2c(n3cccc(Cl)c13)C(=O)c1cnncc1C2=O`, the IC50 in experiment [1] is 1.6 µM; with MCF7, 1.2 µM; in the experiment on NCI-H460, 1.44 µM; in experiment [2], 1.09 µM.

Consider `COC(=O)c1c2c(n3ccccc13)C(=O)c1cnncc1C2=O`, for which the IC50 in experiment [1] came to 17 µM; in the experiment on MCF7 it was 23.7 µM; in the experiment with NCI-H460 it was 9.94 µM; in experiment [2], 13.7 µM.

Regarding `CCOC(=O)c1c2c(n3cccc(C)c13)C(=O)c1cnncc1C2=O`, the IC50 in experiment [1] worked out at 1.55 µM; in the experiment on MCF7 it was 1.22 µM; in the experiment with NCI-H460 it was 1.18 µM; in experiment [2] it was 10.3 µM.

Take `CCOC(=O)c1c2c(n3ccccc13)C(=O)c1cnncc1C2=O`: the IC50 (in experiment [1]; in the experiment with MCF7; in the experiment on NCI-H460; in experiment [2]) was > 25 µM each time.

As to `CC(=O)c1c2c(n3cccc(F)c13)C(=O)c1cnncc1C2=O`, the IC50 in experiment [1] amounted to 13.2 µM; in the experiment with MCF7, 10.7 µM; in the experiment with NCI-H460, 10.6 µM; in experiment [2], 1.85 µM.

On to `CC(=O)c1c2c(n3ccccc13)C(=O)c1cnncc1C2=O`, for which the IC50 in experiment [1] worked out at 11.2 µM; in the experiment on NCI-H460, 21.3 µM; in experiment [2], 24.7 µM.
